# Bioassay records (PubChem BioAssay)
# HSF1 activator = increases HSF-1 driven luciferase reporter signal | actives 1.7% (n = 300,000) | NIH3T3-HGL HSF-1 luciferase reporter, MG132, 8 h; 100% = twice DMSO control signal | activation, % at 9 µM;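 active = mean replicate activation of at least 50% with a set share of replicates each reaching 50%; inconclusive = only one of those two conditions met; inactive = mean below 50% and too few replicates reaching it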;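 note: 0% = median of the neutral control wells and 100% = twice that signal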
# HCV NS3 hel inh = inhibitors of Hepatitis C virus NS3 helicase; NS3 helicase DNA unwinding, Cy5 molecular beacon fluorescence; inhibition, % at 10.9 µM; actives 0.56% (n = 290,000); AID 1800;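 active = inhibition above the mean of all tested compounds plus 3 SD, set per campaign, cut at about 35% in these data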;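 note: 0% = DMSO wells and 100% = thioflavine S control wells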
#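 Assay system – hepatitis C virus NS3 helicase domain fragment enzyme · Buffer or medium – MOPS pH 6.5, MgCl2, DTT, Tween20, BSA · Reagent – Cy5/quencher beacon DNA duplex and ATP to start · Compound – single 10.9 µM dose · Timing – 1 h at 25 °C · Technique – Cy5 beacon fluorescence read at start and 1 h · Measure – % inhibition of unwinding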
# Hep lipid drop = modulators of hepatic lipid droplet formation; inhibition, % at 6.5 µM; AID 1656; actives 0.4% (n = 240,000); AML12 mouse hepatocytes, oleate lipid droplets, BODIPY imaging;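 active = lipid droplet intensity inhibited by at least 50%, with more than 500 cells counted; inconclusive = wells with under 300 cells, treated as cytotoxic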
#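 Assay system: AML12 hepatocytes (mouse) / Also added: 100 µM oleic acid challenge / Times: overnight treatment with compound plus oleate / Detection: high-content imaging of BODIPY-stained droplets and DAPI nuclei / Evaluation: % inhibition of lipid droplet signal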
# HSF1 inhib = HSF1 inhibition; NIH3T3-HGL HSE-luciferase, MG132-induced, luminescence 8 h; hits give low values; activity change, negative = inhibition, % at 7.5 µM (by protocol); actives 0.77% (n = 300,000); AID 2098;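 active = more than half of replicate wells show activity change below -50%, luminescence cut by over half; inconclusive = some wells, but at most half, below -50%; inactive = no replicate well below -50%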;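 note: luciferase reports HSF-1 transcriptional activity via heat shock element; 0% = median of DMSO wells and -100% = zero luminescence signal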
# HSP90 refold inh = inhibitors of HSP90 luciferase refolding in rabbit reticulocyte lysate; luciferase refolding luminescence, 3 h; inhibition, % at 5.6 µM; actives 0.91% (n = 290,000); AID 1789;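 active = inhibition above the screen-wide mean plus 3 SD, computed separately per campaign, cut at about 16% in these data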;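 note: 0% = DMSO wells and 100% = 60 µM geldanamycin wells; inhibitors lower the luminescence because luciferase stays unfolded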
# NS3 hel confirm = HCV NS3 helicase inhibition, confirmation assay; shares compounds with HCV NS3 hel inh; NS3 helicase DNA unwinding, Cy5 molecular beacon fluorescence; inhibition, % at 10.9 µM; actives 31% (n = 1,600); AID 1943;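 active = inhibition above the mean of all tested compounds plus 3 SD, cutoff set per campaign, cut at about 36% in these data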
# FID counter trip = counter-screen for HCV NS3 helicase inhibitors: DNA intercalator displacement | shares compounds with HCV NS3 hel inh | DNA fluorescent intercalator displacement, fluorescence | inhibition, % at 7.9 µM | actives 4% (n = 1,600); in the data active = inhibition above about 37%;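 note: 0% = vehicle and 100% = reference compound; higher means more displacement of ethidium bromide from the DNA hairpin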
# FID counter DR = counter-screen for HCV NS3 helicase inhibitors: DNA intercalator displacement dose response | shares compounds with HCV NS3 hel inh | fluorescent intercalator displacement from DNA, fluorescence | IC50, µM | 120 tested, under 10 active; call rule not given here
# * = called active by the depositor; ? = inconclusive; nt = not tested or not shown. Hits are enriched below; roughly 3.8% of the tested compounds scored in any of these assays.
SMILES,HSF1 activator,HCV NS3 hel inh,Hep lipid drop,HSF1 inhib,HSP90 refold inh,NS3 hel confirm,FID counter trip,others
COC(=O)c1ccc(COc2ccc(/C=N/Nc3nc(C)cc(=O)[nH]3)cc2)cc1,8,-26,20,14,-3,nt,nt,
COc1ccc(C2C(C#N)=C(N)Oc3cc4c(cc32)OCO4)cc1 (centres undefined),-13,40*,0,-14,3,-16,-9,
COc1ccccc1CN1C(=O)CCC1(C)C(=O)NCc1cccnc1 (centres undefined),5,-1,nt,-8,-1,nt,nt,
CCc1cc2c(=O)n(Cc3ccco3)c(SCC(=O)N3CCCc4ccccc43)nc2s1,3,43*,nt,-3,3,25,-16,
O=C1NC(c2ccccc2)CCO1 (centres undefined),4,56*,5,0,3,-10,13,
Cc1ccc(CNC(=O)CCSCc2cccc(F)c2)cc1,8,0,-20,14,0,nt,nt,
C/C(=N\NC(=O)NC1CCCCC1)C1CCCCC1,-2,-3,15,3,-6,nt,nt,
CC1CCCCN1CC(O)COCc1ccc(Cl)cc1 (centres undefined),9,3,-2,-9,0,nt,nt,
CCc1c(C)c2cc(Cl)c(O)c(CN(C)C)c2oc1=O,-18,10,28,2,0,nt,nt,
N#C/C(=C/c1ccc(Br)o1)C(N)=S,8,37*,2,-2,0,-15,0,
CCCC(C(=O)O)N1C(=O)/C(=C/c2cccn2C)SC1=S (centres undefined),nt,36*,27,nt,0,39*,-16,
O=C(CSc1cn[nH]n1)Nc1cccc(C(F)(F)F)c1,-11,2,-12,2,0,nt,nt,
O=C1C(=O)N(Cc2ccncc2)C(c2cccc(O)c2)/C1=C(\O)c1ccc2c(c1)OCCO2 (centres undefined),8,41*,-13,-4,-1,-9,12,
O=C(Cn1cnc2ccccc2c1=O)NCCC(=O)N1CCN(Cc2ccccc2)CC1,-7,38*,7,-4,3,-19,-5,
O=C(O)CN1C(=O)/C(=C\c2ccccc2OCc2ccc(Cl)cc2Cl)SC1=S,-70,47*,2,-66*,5,66*,32,
CN(CC(=O)Nc1c(Cl)cccc1Cl)C(=O)Cc1ccc(S(=O)(=O)N2CCOCC2)s1,-16,4,-2,-7,-2,nt,nt,
CC1CCC(CN2C(Nc3ccccc3)=NC[C@@H]2C)CC1 (some centres undefined),-11,8,-6,-6,-5,nt,nt,
Cc1scc(C(=O)N/N=C/c2ccc([N+](=O)[O-])o2)c1C,0,43*,6,6,-1,-12,9,
O=C1CCN(Cc2ccc([N+](=O)[O-])cc2)CCN1[C@H](CO)c1ccccc1,-10,6,5,3,-2,nt,nt,
CCOC(=O)C1CCCN(C(=O)/C(=C/c2ccco2)NC(=O)c2ccccc2)C1 (centres undefined),12,45*,-4,8,-1,-16,-37,
COCCNC(=O)C(c1ccc(C)cc1)N(Cc1ccco1)C(=O)CCC(=O)Nc1ccccn1 (centres undefined),-18,6,-7,-4,3,nt,nt,
CCc1ccc(OCC(=O)NNC(=O)c2cc(S(=O)(=O)N(C)C)ccc2N2CCCC2)cc1,1,nt,nt,6,nt,nt,nt,
Cc1nnc(SCC(=O)NNC(=O)COc2ccc(Cl)cc2)n1C,29,-4,-4,0,0,nt,nt,
NC(=O)c1ccc2c(=O)c(O)c(-c3cc(Cl)c(N)c(Cl)c3)[nH]c2c1,7,38*,nt,0,-1,6,12,
COc1ccc(OCC(=O)NC2CCCN(Cc3ccc(Cl)cc3)C2)cc1 (centres undefined),30,-9,-10,12,4,nt,nt,
SMILES,HSF1 activator,HCV NS3 hel inh,Hep lipid drop,HSF1 inhib,HSP90 refold inh,NS3 hel confirm,FID counter trip,others
O=S1(=O)NC2c3ccccc3CC2O1 (centres undefined),8,40*,4,1,3,-13,1,
Cc1cc(NS(=O)(=O)c2ccc(NC(=O)CCc3ccccc3)cc2)no1,-13,41*,nt,-13,1,-31,-13,
COC/C=C/C1=CC2=CC(=O)C(C)(OC(=O)c3cnc4ccccc4n3)C(=O)C2=CN1c1ccc(CO)cc1 (centres undefined),-9,50*,5,1,0,42*,22,
CC(C)c1ccc(C(CC(=O)c2ccc(Cl)cc2)C(=O)O)cc1 (centres undefined),-3,37*,nt,-1,1,68*,-19,
O=C1c2cccc(Cl)c2C(=O)N1c1ccccn1,9,nt,nt,-4,nt,nt,nt,
CCC1C/C(=C/c2ccco2)C(=O)/C(=C/c2ccco2)C1 (centres undefined),nt,46*,4,nt,2,77*,12,
Cc1ccc(C=C2C(=O)c3ccccc3C2=O)o1,-10,29,-94,-2,2,nt,nt,
COc1ccc(CNC(=O)C2CCN(S(=O)(=O)c3ccc4c(c3)CC(C)N4C(C)=O)CC2)cc1 (centres undefined),-18,1,-7,-11,-7,nt,nt,
S=c1[nH]nc(-c2ccco2)n1/N=C/c1cccc(Cl)c1Cl,21,44*,-4,0,-1,9,-3,
CS(=O)(=O)Cc1ccc(C(=O)NC2CCSc3ccccc32)cc1 (centres undefined),2,9,-8,-5,1,nt,nt,
CCc1ccc(/C=C2\Oc3cc(OC(=O)N4CCOCC4)ccc3C2=O)cc1,-81,47*,-1,-76*,-3,-6,-17,
CCOC(=O)c1sc2ncnc(NCC(c3cccs3)N(C)C)c2c1C (centres undefined),-2,-2,nt,-1,-2,nt,nt,
O=c1[nH]c(/C=C/c2ccc([N+](=O)[O-])cc2)c([N+](=O)[O-])c(=O)[nH]1,-4,60*,-1,-4,16,-15,8,
O=C(O)CCC(=O)N1N=C(c2c(-c3ccccc3)c3cc(Cl)ccc3[nH]c2=O)CC1c1ccco1 (centres undefined),16,41*,12,-5,0,48*,-17,
Cc1noc(NS(=O)(=O)c2ccc(NC(=O)Cc3ccc([N+](=O)[O-])cc3)cc2)c1C,-8,42*,7,1,-4,29,-14,
CN(C)C(CNc1ncnc2sccc12)c1cccs1 (centres undefined),8,74*,0,-6,1,-13,4,
COCCCNC(=O)C(=O)C1C(=O)Nc2ccccc21 (centres undefined),4,5,-2,-8,0,nt,nt,
NS(=O)(=O)c1ccc(CCNC/C=C/c2ccccc2)cc1,-2,-21,-3,-6,5,nt,nt,
